Screening results as filed in PubChem.
Most compounds without a hit are left out; they make up all but 0.63% or so of the library.
zfTRPN1 agonist – zebrafish TRPN1 channel agonists, primary screen, cell-based, HEK293, calcium fluorescence. 220,000 tested, 0.18% active. HEK293 zebrafish TRPN1-YFP, Fluo-8 calcium fluorescence; 100% = response to 87 µM carbachol. AID 1424, 2008. activation, % at 3 µM;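 active means activation above its plate's cutoff, the mean activation of test wells on that plate plus 3 SD, cut at about 19% in these data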
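Material – zebrafish TRPN1-YFP in HEK293 cells · Doses – 3 µM single point · Schedule – dye 1 h 37 °C plus 30 min RT · Signal – Fluo-8 calcium fluorescence, excitation 470-495 nm, emission 515-575 nm · Read-out – % activation versus carbachol response · Control set – carbachol high, DMSO low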
IDE cell inh – human IDE inhibitors in live cells, primary screen, fluorescence polarization, HEK cells, FAbetaB substrate; 320,000 tested, 0.41% active; inhibition, % at 5.59 µM; AID 434962, 2010; FAbetaB cleavage; Insulin-degrading enzyme (Homo sapiens), P14735;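 active means percent inhibition above the average of all tested compounds plus 3 SD, set per screening campaign, cut at about 16% in these data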;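 further: IDE supplied by intact live HEK cells; FP after avidin binding of uncleaved biotin substrate so inhibition keeps polarization high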
TRPML3 agonist – human TRPML3 channel agonists, primary screen, cell-based, HEK293 TRPML3-YFP, Fluo-8 calcium fluorescence, 3 µM; 220,000 tested, 0.29% active; activation, % at 3 µM; 100% = the carbachol control signal;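 active means activation above its plate's cutoff, the mean activation of the plate's test wells plus 3 SD, cut at about 12% in these data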
Target sequence (Q8TDD5 whole entry, looked up): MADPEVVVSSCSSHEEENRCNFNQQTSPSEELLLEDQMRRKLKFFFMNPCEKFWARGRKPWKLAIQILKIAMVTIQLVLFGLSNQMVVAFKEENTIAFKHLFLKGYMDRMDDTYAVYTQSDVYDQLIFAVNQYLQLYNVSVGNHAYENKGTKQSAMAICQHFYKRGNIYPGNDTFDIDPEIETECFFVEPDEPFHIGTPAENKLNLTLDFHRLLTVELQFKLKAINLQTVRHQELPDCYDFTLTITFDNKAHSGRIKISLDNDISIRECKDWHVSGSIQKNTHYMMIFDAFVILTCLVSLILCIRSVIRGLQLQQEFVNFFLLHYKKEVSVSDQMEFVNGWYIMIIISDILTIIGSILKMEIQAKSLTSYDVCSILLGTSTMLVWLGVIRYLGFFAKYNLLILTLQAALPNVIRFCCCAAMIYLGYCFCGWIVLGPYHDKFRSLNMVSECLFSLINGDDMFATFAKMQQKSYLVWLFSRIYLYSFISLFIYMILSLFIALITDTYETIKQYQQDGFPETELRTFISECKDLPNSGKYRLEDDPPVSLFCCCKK
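Material: HEK293 cells stably carrying human TRPML3-YFP; compound dosing: single dose, 3 µM final nominal compound, 0.3% DMSO final; incubation: 1-h 37 °C dye load, 5-s basal, 120-s post-compound reads; technique: Fluo-8 intracellular calcium fluorescence, excitation 470-495 nm, emission 515-575 nm; read-out basis: percent activation from peak-to-basal fluorescence ratio, scaled between DMSO and carbachol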
IDE act – human IDE activators in live cells, primary screen, fluorescence polarization, HEK cells, FAbeta-B substrate. Insulin-degrading enzyme (Homo sapiens), P14735. FAbeta-B cleavage; 0% vehicle, 100% cell-free pure enzyme wells. activation, % at 5.96 µM. 340,000 tested, 0.073% active. AID 493087, 2011;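 active means activation above the mean of all tested compounds plus 3 SD, set per screening campaign, cut at about 17% in these data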
Large screens that a line does not name were inactive.

COC(=O)C1CC2(C(=O)OC)CC(C(=O)OC)(CC(C(=O)OC)C2=O)C1=O (configuration not stated)	none (no result: zfTRPN1 agonist, IDE cell inh, TRPML3 agonist)
O=c1[nH]cc(S(=O)(=O)Nc2ccc3c(c2)OCO3)c(=O)[nH]1	none (no result: zfTRPN1 agonist, TRPML3 agonist)
COc1ccc2c3c(cccc13)C(=O)CC2	IDE act 43 (no result: zfTRPN1 agonist, IDE cell inh, TRPML3 agonist)
O=C(COC(=O)C1CC2CCCC(C1)C2=O)Nc1ccccc1 (configuration not stated)	none (no result: zfTRPN1 agonist, TRPML3 agonist)
O=c1cc(-c2ccccc2)oc2cc(O)ccc12	none (no result: zfTRPN1 agonist, IDE cell inh, TRPML3 agonist)
O=c1ccc2c(-c3ccccc3)c3ccc(O)cc3oc-2c1	IDE act 51 (no result: zfTRPN1 agonist, TRPML3 agonist)
CCOC(=O)C1=C(c2ccccc2)NC(N)=NC1c1ccc(OCc2ccc(Cl)cc2)c(OC)c1 (configuration not stated)	IDE act 19
CCSC1=N/C(=C\C=C2/Oc3ccccc3N2CC)C(=O)S1	IDE cell inh 20
CCOC(=O)N1CCN(c2nc(-c3ccc(F)cc3)cs2)CC1	IDE cell inh 17
C/C(CC(=O)Nc1ccc(N(C)C)cc1)=N\NC(=O)c1ccncc1	IDE act 18
CCN(CC)CCNC(=O)CS(=O)Cc1nc(-c2ccc(Cl)cc2)oc1C (configuration not stated)	none
N#CC(C#N)=C(Nc1ccc(F)cc1)SCc1cccc(F)c1	zfTRPN1 agonist 25, TRPML3 agonist 21
O=[N+]([O-])c1ccc(NC(=S)NCCc2ccccc2)cc1	zfTRPN1 agonist 19, TRPML3 agonist 12
Cc1ccc(C2C3=C(CCCC3=O)N=C3c4ccccc4C(=O)C32)cc1 (configuration not stated)	none
CCOC(=O)CC1C(=O)NCCN1c1nc2ccc(C)cn2c(=O)c1/C=C1\SC(=S)N(C(C)CC)C1=O (configuration not stated)	zfTRPN1 agonist 20, IDE cell inh 43 (no result: IDE act)
COc1ccc(CCN2CC(C(=O)Nc3cc(F)ccc3F)CC2=O)cc1OC (configuration not stated)	none (no result: zfTRPN1 agonist, TRPML3 agonist)
COc1cccc(CN2CCN(Cc3cc4ccccc4[nH]3)CC2CCO)c1 (configuration not stated)	zfTRPN1 agonist 28
O=C1CSC(=S)N1/N=C/c1cc(Br)c(O)c(Br)c1	IDE cell inh 133 (no result: zfTRPN1 agonist, TRPML3 agonist)
CN(Cc1cccs1)C(=O)CCCc1c[nH]c2ccccc12	zfTRPN1 agonist 32, TRPML3 agonist 32
CCOC(=O)Cc1csc(NC(=O)C(C)c2ccc([N+](=O)[O-])cc2)n1 (configuration not stated)	zfTRPN1 agonist 22, TRPML3 agonist 16
N#Cc1ccsc1NC(=O)c1ccc(Cl)c([N+](=O)[O-])c1	zfTRPN1 agonist 30, TRPML3 agonist 19
Nc1ccc(-c2c3ccc(=O)cc-3oc3cc(O)ccc23)cc1C(=O)O	IDE cell inh 17, IDE act 47 (no result: zfTRPN1 agonist, TRPML3 agonist)
CCOC(=O)C(=O)N1CCN(c2nc(-c3ccc(Cl)cc3)cs2)CC1	none (no result: zfTRPN1 agonist, TRPML3 agonist)
COc1ccc(N/C=C(\C#N)S(=O)(=O)c2ccc(OC)cc2)cc1	none (no result: zfTRPN1 agonist, TRPML3 agonist)
NC(=O)CC(NC(=O)Cc1ccc(Br)cc1)c1ccc(N2CCN(c3ccc(F)cc3)CC2)c([N+](=O)[O-])c1 (configuration not stated)	none (no result: zfTRPN1 agonist, TRPML3 agonist)
COc1ccc(OCCNc2cc(N3CCOCC3)ccc2[N+](=O)[O-])cc1	IDE act 20
COCCn1c(Cc2ccccc2)nnc1SC(C)C(=O)NC1CC1 (configuration not stated)	none (no result: zfTRPN1 agonist, TRPML3 agonist)
Cc1cc(C)c(C#N)c(SCC(=O)Nc2nonc2N)n1	none (no result: zfTRPN1 agonist, TRPML3 agonist)
Cc1cc(N2CCCC2)ccc1/C=C1/C(=O)N(C)C(=S)N1C	IDE cell inh 31
CCN(CC)CCNC(=O)CS(=O)Cc1nc(-c2ccccc2Cl)oc1C (configuration not stated)	IDE act 18
COc1cc(N2CCCC2)c(OC)cc1/C=C(/C#N)c1cccc(F)c1	IDE cell inh 17
Cn1c(/C(C#N)=C/c2ccc(O)cc2)nc2ccccc21	none
COc1cc(/C=C2/S/C(=N/S(=O)(=O)c3ccccc3)NC2=O)c([N+](=O)[O-])cc1OC	none
COc1ccc(Nc2nc(-c3cccs3)cs2)c(OC)c1	none
O=C1c2cnc3nc(SCc4ccc(Cl)cc4)nn3c2CC2c3ccccc3CCN12 (configuration not stated)	none
CCOC(=O)Cc1csc(NC(=O)Cc2ccccc2[N+](=O)[O-])n1	none
NC(=O)[C@@H]1CCCNc2c(I)cc([N+](=O)[O-])cc2C(=O)N[C@@H](CCC(=O)O)C(=O)N[C@@H](CO)C(=O)N1	none
CCc1ccccc1-n1c(SCC(=O)N2CCCC2)nc2[nH]ncc2c1=O	none
CCn1c(COc2c(C)cccc2C)nnc1SCC(=O)N1CCN(c2ccccc2)CC1	none
O=[N+]([O-])c1ccc(Oc2ccc(S(=O)(=O)Nc3ccccc3)cc2)cc1	zfTRPN1 agonist 21
Cc1nc(Cc2nnc(SC(C)C(=O)N3c4ccccc4NC(=O)C3(C)C)o2)cs1 (configuration not stated)	IDE act 20 (no result: zfTRPN1 agonist, TRPML3 agonist)
O=C(CN1CCN(C(=O)c2ccco2)CC1)Nc1ccc(F)cc1F	none (no result: zfTRPN1 agonist, TRPML3 agonist)
Cc1c(/C=C/C(=O)c2ccc(C(C)C)cc2)cnn1C	none
CC(C)CN1CCC(=O)N([C@H](CO)c2ccccc2)CC1	IDE act 37 (no result: zfTRPN1 agonist, TRPML3 agonist)
CC1=C(C)/C(=N\OS(=O)(=O)c2ccccc2)C=CC1=O	TRPML3 agonist 16
CC[n+]1c(/C=C/c2c[nH]c3ccccc23)ccc2cc(C)ccc21	zfTRPN1 agonist 30 (no result: IDE cell inh, IDE act)
Cc1ccc(N/C=C(\C#N)S(=O)(=O)c2ccccc2)cc1	IDE act 18
COC(=O)c1cccc(NC(=O)Nc2ccc(Cl)c(Cl)c2)c1	zfTRPN1 agonist 20
CCOc1ccc(N/C(SCc2cccc([N+](=O)[O-])c2)=C(/C#N)C(N)=O)cc1	none
CNC[C@H](Cc1ccccc1)NC[C@@H](Cc1cccc2ccccc12)NCCc1ccc(C)cc1	IDE act 18 (no result: zfTRPN1 agonist, TRPML3 agonist)
Cc1ccc(N=Nc2c(O)ccc3n[nH]nc23)cc1	IDE act 55 (no result: IDE cell inh)
Cc1cc(/C=N/NC(N)=S)c(O)c(/C=N/NC(N)=S)c1	zfTRPN1 agonist 41, TRPML3 agonist 16
CCOc1cc(C2C(C#N)=C(N)Oc3n[nH]c(C)c32)ccc1OCCN1CCOCC1 (configuration not stated)	none
N#Cc1c(-c2ccc(Cl)cc2)c2c([nH]c1=O)-c1ccccc1OC2	IDE cell inh 16
Cc1ccc(S(=O)(=O)N[C@@H](CC(C)C)C(=O)N2CCC(C(=O)N[C@H](C(=O)O)C(C)C)CC2)cc1	none (no result: zfTRPN1 agonist, TRPML3 agonist)
O=C(C1=C[C@@H](c2coc3ccccc3c2=O)C[C@@H](OCCCCO)O1)N1CCOCC1	none
COc1ccc(S(=O)(=O)N2CCN(Cc3cc(=O)n4ccccc4n3)CC2)cc1	none (no result: zfTRPN1 agonist, TRPML3 agonist)
CCC(C(=O)NC1CCCC1)N(C(=O)Cn1nnc(-c2ccc(C)o2)n1)c1cccc(OC)c1 (configuration not stated)	none (no result: zfTRPN1 agonist, TRPML3 agonist)
CCN(C(=O)COC(=O)CNS(=O)(=O)c1ccc(SC)c([N+](=O)[O-])c1)C1CCCCC1	none (no result: zfTRPN1 agonist, TRPML3 agonist)
Cc1ccccc1CC(=O)N1CCN(S(=O)(=O)c2cccs2)CC1	none (no result: zfTRPN1 agonist, TRPML3 agonist)
Cc1ccc(NC(=O)CSc2nc(=O)n(CCCN3CCOCC3)c3c2CCCC3)c(C)c1	none (no result: zfTRPN1 agonist, TRPML3 agonist)
